The values below come from ChEMBL document CHEMBL1765028 (Bioorg Med Chem, 2011).

Activity calls are given as the source filed them. The calls are words filed in the database; no cut-off is given here. Some results are limits rather than exact numbers.

For orientation: IC50 means the midpoint of a concentration-inhibition curve. By ΔTm is commonly meant the shift of the melting midpoint relative to a reference.

The test system of series [1] is Trypanosoma brucei rhodesiense. Nature of the series: Antiparasitic activity against Trypanosoma brucei rhodesiense STIB900 infected in mouse assessed as mean relapse day of parasitemia at 5 mg/kg, ip for 4 days. The class given is functional. The settings on record: route intraperitoneal. In a few lines: (§1)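 Acute STIB900 mouse model. Hydrochloride salts were given intraperitoneally at 5 mg/kg/day on four consecutive days. Cure is the number of mice surviving and parasite-free on day 60. Relapse is the mean day parasitemia reappears.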

The test system of a further series is L6. The series is described as follows: Cytotoxicity against rat L6 cells. The format is cell-based. An outline of the steps: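 Cultured L6 rat myoblast cells were used to measure IC50 cytotoxicity.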
The subject of series [2] is Trypanosoma brucei rhodesiense. The series is described as follows: Antiparasitic activity against Trypanosoma brucei rhodesiense STIB900. The format is functional, organism-based. An outline of the steps: (§2)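 Compounds tested in vitro as hydrochloride salts against Plasmodium falciparum K1 or Trypanosoma brucei rhodesiense STIB900.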
Series [3] can be described thus: Selectivity index, ratio of IC50 for rat L6 cells to IC50 for Trypanosoma brucei rhodesiense STIB900. The class given is toxicity, cell-based. The settings on record: L6 cells versus Trypanosoma brucei rhodesiense STIB900, read-out: Ratio IC50. An outline of the steps:
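Selectivity index is IC50 for L6 rat myoblasts divided by IC50 for T. b. rhodesiense STIB900. Both IC50s were measured in vitro.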

The next series relates to Plasmodium falciparum. Nature of the series: Antiparasitic activity against Plasmodium falciparum K1. The class given is functional, organism-based. An outline of the steps:
as §2

A short description of series [4]: Selectivity index, ratio of IC50 for rat L6 cells to IC50 for Plasmodium falciparum K1. The following applies: L6 cells versus Plasmodium falciparum K1, read-out: Ratio IC50. The class given is toxicity, cell-based. In a few lines:
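Selectivity index is IC50 for L6 rat myoblasts divided by IC50 for P. falciparum K1. Both IC50s were measured in vitro.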

Series [5] relates to Trypanosoma brucei rhodesiense. The series is described as follows: Antiparasitic activity against Trypanosoma brucei rhodesiense STIB900 infected in mouse assessed as cured at 5 mg/kg, ip for 4 days. The format is functional, organism-based. Set-up: dose 5 mg/kg. In a few lines:
as §1

Series [6] concerns Poly(dA-dT)oligonucleotide.

On to `N=C(N)c1ccc(-c2ccc(-c3ccc(C(=N)N)cc3)o2)cc1` [FURAMIDINE], for which the Activity in series [1] came out at 20 days.

As to `Cl.Cl.N=C(N)c1ccc(-c2ccc3cc(-c4ccc(C(=N)N)cc4)[nH]c3c2)cc1`, the IC50 with L6 was 3400 nM; in series [2] it was 3 nM; with Plasmodium falciparum it was 5.2 nM. The figures for the selectivity ratio in series [3] and in series [4] were 1130 and 653, respectively. The outcome in series [5] was inactive. Moreover, the Activity in series [1] is 20 days. Besides, the ΔTm in series [6] was greater than 27 °C.

Regarding `Cl.Cl.N=C(N)c1ccc(-c2ccc3nc(-c4ccc(C(=N)N)cc4)n(O)c3c2)cc1`, the results for the IC50 (in the series on L6; in series [2]; in the series with Plasmodium falciparum) were 124000 nM, 484 nM and 18 nM, respectively. The selectivity ratio stood at 256 in series [3] and 6890 in series [4]. The result in series [5] was inactive. Moreover, the Activity in series [1] is 8 days. In addition, the ΔTm in series [6] is 12.2 °C.

Turning to `Cl.Cl.N=C(N)c1ccc(-c2ccc3cc(-c4cc(C(=N)N)ccn4)[nH]c3c2)cc1`, the values for the half-maximal inhibitory concentration (IC50) (in the series with L6; in series [2]; in the series with Plasmodium falciparum) were 11600 nM, 5 nM and 18 nM, respectively. For the same molecule, the selectivity ratio came out at 2320 in series [3] and 644 in series [4]. Further, the Activity in series [1] was 24 days. Further, the ΔTm in series [6] is greater than 27 °C.

Regarding `Cl.Cl.N=C(N)c1ccc(-c2ccc3[nH]c(-c4ccc(C(=N)N)s4)cc3c2)cc1`, the IC50 in the series with L6 turned out to be 9900 nM; in series [2], 2 nM; with Plasmodium falciparum it was 7.1 nM. Besides, the selectivity ratio amounted to 4950 in series [3] and 1390 in series [4]. The Activity in series [1] was 17 days. In series [6], the ΔTm came to 25.5 °C.

Take `Cl.Cl.Cn1c(-c2ccc(C(=N)N)cc2)nc2cc(-c3ccc(C(=N)N)cc3)ccc21`: the IC50 with L6 was greater than 169000 nM; in series [2], 15 nM; in the series with Plasmodium falciparum, 1.3 nM. Further, the selectivity ratio was greater than 11300 in series [3] and greater than 130000 in series [4]. Also, in series [5], the result was inactive. The Activity in series [1] came to 11 days. Besides, in series [6], the ΔTm worked out at 11.2 °C.

Consider `N=C(N)c1ccc(-c2ccc(-c3nc4ccc(C(=N)N)cc4[nH]3)cc2)cc1`, for which the IC50 in the series on L6 was 17000 nM; in series [2], 7.7 nM; in the series with Plasmodium falciparum it was 0.5 nM. Further, the selectivity ratio in series [4] is 34000. The ΔTm in series [6] is greater than 27 °C.

For `Cl.Cl.N=C(N)c1ccc(-c2ccc3cc(-c4ccc(C(=N)N)s4)[nH]c3c2)cc1`, the values for the IC50 (with L6; in series [2]; with Plasmodium falciparum) were 2200 nM, 4 nM and 11.1 nM, respectively. Besides, the selectivity ratio in series [3] amounted to 550; in series [4], 198. For the same molecule, in series [1], the Activity turned out to be 17 days. For the same molecule, the ΔTm in series [6] was greater than 27 °C.

Consider `Cl.Cl.N=C(N)c1ccc(-c2ccc3cc(-c4cnccc4C(=N)N)[nH]c3c2)cc1`, for which the IC50 turned out to be 2600 nM in the series on L6, 4 nM in series [2] and 9.8 nM with Plasmodium falciparum. Further, the results for the selectivity ratio in series [3] and in series [4] were 650 and 265, respectively. Moreover, in series [1], the Activity is 24 days. Further, the ΔTm in series [6] is greater than 27 °C.

As to `Cl.Cl.N=C(N)c1ccc(-c2ccc3[nH]c(-c4ccc(C(=N)N)cc4)cc3c2)cc1`, the concentration for half-maximal inhibition (IC50) in the series with L6 was found to be 6700 nM; in series [2], 3 nM; in the series with Plasmodium falciparum, 5.7 nM. In addition, the selectivity ratio in series [3] is 2330; in series [4], 1180. Besides, the Activity in series [1] is 20 days. For the same molecule, the ΔTm in series [6] is 23.7 °C.

Take `Cl.Cl.N=C(N)c1ccc(-c2ccc3[nH]c(-c4ccc(C(=N)N)cc4)nc3c2)cc1`: the results for the IC50 (in the series with L6; in series [2]; with Plasmodium falciparum) were 62400 nM, 4 nM and 3.7 nM, respectively. The results for the selectivity ratio in series [3] and in series [4] were 15600 and 16900, respectively. For the same molecule, in series [5], the outcome was inactive. Also, the Activity in series [1] was 18 days. For the same molecule, the ΔTm in series [6] was greater than 27 °C.

For the molecule `N=C(N)c1ccc(-c2ccc(-c3cc4ccc(C(=N)N)cc4[nH]3)cc2)cc1`, the values for the IC50 (with L6; in series [2]; with Plasmodium falciparum) were 10500 nM, 2 nM and 3.3 nM, respectively. Besides, the ΔTm in series [6] was greater than 27 °C.

`N=C(N)c1ccc(-c2cc3ccc(C(=N)N)cc3[nH]2)cc1` [DAPI] came in with an IC50 in series [2] of 18 nM. In addition, the selectivity ratio in series [3] came to 48. The Activity in series [1] was 17 days. In addition, the ΔTm in series [6] was greater than 27 °C.

For `Cl.Cl.N=C(N)c1ccc(-c2ccc3cc(-c4ccc(C(=N)N)o4)[nH]c3c2)cc1`, the results for the IC50 (with L6; in series [2]; in the series with Plasmodium falciparum) were 9200 nM, 17 nM and 12.5 nM, respectively. The selectivity ratio in series [3] was 541; in series [4] it was 736. Also, the outcome in series [5] was inactive. In series [1], the Activity stood at 18 days. In addition, the ΔTm in series [6] was determined as 24.9 °C.

For `N=C(N)c1ccc(OCCCCCOc2ccc(C(=N)N)cc2)cc1` [PENTAMIDINE], the IC50 in the series on L6 was found to be 46000 nM. The Activity in series [1] turned out to be 20 days.
